Legend:
[1] = target: C-C chemokine receptor type 2 (Homo sapiens, UniProt P41597); assay: Binding affinity to CCR2 receptor (unknown origin)
[2] = target: Voltage-gated inwardly rectifying potassium channel KCNH2 (Homo sapiens, UniProt Q12809); assay: Binding affinity to human ERG
[3] = Cmax in rat at 10 mg/kg, po; format: ADME, organism-based; parameters: dose 10 mg/kg, route oral; conditions: in vivo
In short: (§1)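 Rat pharmacokinetics after a single oral dose of 10 mpk given in 0.5% methocel. Maximum plasma concentration and plasma exposure (AUC) were taken from the plasma concentration–time profile.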

[4] = target: hERG (KCNH2) (Homo sapiens, UniProt Q12809); assay: Inhibition of human ERG at 3 uM by patchxpress assay
Chain of hERG (KCNH2) (Q12809 whole entry): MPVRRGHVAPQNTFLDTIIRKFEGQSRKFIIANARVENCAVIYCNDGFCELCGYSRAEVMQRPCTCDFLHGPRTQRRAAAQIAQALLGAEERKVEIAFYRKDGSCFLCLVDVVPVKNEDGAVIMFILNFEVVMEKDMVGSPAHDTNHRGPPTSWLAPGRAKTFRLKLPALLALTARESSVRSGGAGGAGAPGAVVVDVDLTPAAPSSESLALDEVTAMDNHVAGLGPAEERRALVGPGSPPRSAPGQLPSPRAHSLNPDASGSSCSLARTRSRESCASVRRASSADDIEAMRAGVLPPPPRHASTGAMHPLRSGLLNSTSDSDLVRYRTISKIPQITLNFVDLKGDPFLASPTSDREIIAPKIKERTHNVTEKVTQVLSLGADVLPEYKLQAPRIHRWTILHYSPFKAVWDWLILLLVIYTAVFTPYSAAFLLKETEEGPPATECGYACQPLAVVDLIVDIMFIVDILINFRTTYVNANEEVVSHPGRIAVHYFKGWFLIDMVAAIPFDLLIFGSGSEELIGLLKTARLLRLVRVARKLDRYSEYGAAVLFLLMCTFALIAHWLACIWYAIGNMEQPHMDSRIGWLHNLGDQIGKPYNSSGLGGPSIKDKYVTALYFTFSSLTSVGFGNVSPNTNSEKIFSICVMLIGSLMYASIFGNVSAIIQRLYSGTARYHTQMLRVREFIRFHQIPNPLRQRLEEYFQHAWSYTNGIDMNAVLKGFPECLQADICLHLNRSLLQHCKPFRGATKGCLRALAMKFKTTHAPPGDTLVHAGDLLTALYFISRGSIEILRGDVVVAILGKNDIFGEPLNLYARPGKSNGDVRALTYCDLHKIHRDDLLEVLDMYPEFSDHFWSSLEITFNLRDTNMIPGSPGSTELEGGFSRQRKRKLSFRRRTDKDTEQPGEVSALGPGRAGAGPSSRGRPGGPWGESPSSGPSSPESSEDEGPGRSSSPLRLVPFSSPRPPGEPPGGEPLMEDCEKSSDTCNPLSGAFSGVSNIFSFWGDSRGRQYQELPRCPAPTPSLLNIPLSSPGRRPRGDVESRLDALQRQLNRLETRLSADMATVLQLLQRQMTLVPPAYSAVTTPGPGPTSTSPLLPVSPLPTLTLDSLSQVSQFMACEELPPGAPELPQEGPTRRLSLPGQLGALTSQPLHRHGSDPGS

[5] = AUC in rat at 10 mg/kg, po; format: ADME, organism-based; parameters: dose 10 mg/kg, route oral; conditions: plasma; in short: as §1

Chain of Voltage-gated inwardly rectifying potassium channel KCNH2 (Q12809 whole entry): as above
Chain of C-C chemokine receptor type 2 (P41597 whole entry): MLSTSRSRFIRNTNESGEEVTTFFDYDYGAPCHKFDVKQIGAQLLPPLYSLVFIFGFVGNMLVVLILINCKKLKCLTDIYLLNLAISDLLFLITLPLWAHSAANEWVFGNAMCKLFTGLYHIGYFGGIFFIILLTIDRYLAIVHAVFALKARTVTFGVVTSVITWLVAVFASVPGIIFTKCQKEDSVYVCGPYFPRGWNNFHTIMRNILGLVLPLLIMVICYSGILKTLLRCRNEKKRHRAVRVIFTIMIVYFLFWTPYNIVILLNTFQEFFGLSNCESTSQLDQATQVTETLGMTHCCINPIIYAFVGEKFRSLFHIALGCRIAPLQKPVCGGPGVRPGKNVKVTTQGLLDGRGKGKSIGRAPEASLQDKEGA

SMILES | IC50 [1] | Cmax [3] | AUC [5] | IC50 [2] | inhibition at 3 µM [4]
COC1COCCC1N[C@@H]1C[C@H]2CN(c3ccccc3)C[C@@]2(C(=O)N2CCc3ncc(C(F)(F)F)cc3C2)C1 (mixture of isomers) | 0.062 µM | – | – | 22.9 µM | –
COC1COCCC1N[C@@H]1C[C@H]2CN(C(=O)OCCC3CCOCC3)C[C@@]2(C(=O)N2CCc3ncc(C(F)(F)F)cc3C2)C1 (mixture of isomers) | 0.031 µM | 0.145 µg/mL | 0.427 µg·h/mL | > 50 µM | 7.3%
COC1COCCC1N[C@@H]1C[C@H]2CN(C(=O)/C=C/c3ccccc3)C[C@@]2(C(=O)N2CCc3ncc(C(F)(F)F)cc3C2)C1 (mixture of isomers) | – | – | – | 24.1 µM | –
COC1COCCC1N[C@@H]1C[C@H]2CN(C3CC3)C[C@@]2(C(=O)N2CCc3ncc(C(F)(F)F)cc3C2)C1 (mixture of isomers) | 0.18 µM | – | – | – | –
COC1COCCC1N[C@@H]1C[C@H]2CN(C(=O)OCCN3CCCC3)C[C@@]2(C(=O)N2CCc3ncc(C(F)(F)F)cc3C2)C1 (mixture of isomers) | 0.033 µM | – | – | > 50 µM | –
COC1COCCC1N[C@@H]1C[C@H]2CN(C)C[C@@]2(C(=O)N2CCc3ncc(C(F)(F)F)cc3C2)C1 (mixture of isomers) | – | – | – | > 50 µM | –
COC1COCCC1N[C@@H]1C[C@H]2CN(C(=O)NCc3ccccc3)C[C@@]2(C(=O)N2CCc3ncc(C(F)(F)F)cc3C2)C1 (mixture of isomers) | 0.057 µM | – | – | > 50 µM | –
COC1COCCC1N[C@@H]1C[C@H]2CN(C3COC3)C[C@@]2(C(=O)N2CCc3ncc(C(F)(F)F)cc3C2)C1 (mixture of isomers) | 0.126 µM | – | – | > 50 µM | –
COC1COCCC1N[C@@H]1C[C@H]2CNC[C@@]2(C(=O)N2CCc3ncc(C(F)(F)F)cc3C2)C1 (mixture of isomers) | – | – | – | > 50 µM | –
COC1COCCC1N[C@@H]1C[C@H]2CN(C(=O)Oc3ccccc3)C[C@@]2(C(=O)N2CCc3ncc(C(F)(F)F)cc3C2)C1 (mixture of isomers) | 0.56 µM | – | – | > 50 µM | –
COC1COCCC1N[C@@H]1C[C@H]2CN(C(=O)OCc3ccccc3)C[C@@]2(C(=O)N2CCc3ncc(C(F)(F)F)cc3C2)C1 (mixture of isomers) | 0.118 µM | – | – | > 50 µM | –
COC1COCCC1N[C@@H]1C[C@H]2CN(C(=O)OCC3CCOCC3)C[C@@]2(C(=O)N2CCc3ncc(C(F)(F)F)cc3C2)C1 (mixture of isomers) | 0.032 µM | – | – | – | –
COC1COCCC1N[C@@H]1C[C@H]2CN(C(=O)OCCN3CCOCC3)C[C@@]2(C(=O)N2CCc3ncc(C(F)(F)F)cc3C2)C1 (mixture of isomers) | 0.041 µM | – | – | > 50 µM | –
COC1COCCC1N[C@@H]1C[C@H]2CN(c3nccs3)C[C@@]2(C(=O)N2CCc3ncc(C(F)(F)F)cc3C2)C1 (mixture of isomers) | 0.152 µM | – | – | > 50 µM | –

Now from value to compound, other results behind:

IC50 [1] | Cmax [3] | AUC [5] | SMILES | IC50 [2] | inhibition at 3 µM [4]
0.082 µM | – | – | COCCOC(=O)N1C[C@@H]2C[C@@H](NC3CCOCC3OC)C[C@]2(C(=O)N2CCc3ncc(C(F)(F)F)cc3C2)C1 (mixture of isomers) | > 50 µM | –
0.059 µM | – | – | COC1COCCC1N[C@@H]1C[C@H]2CN(C(=O)OCC(C)(C)C)C[C@@]2(C(=O)N2CCc3ncc(C(F)(F)F)cc3C2)C1 (mixture of isomers) | > 50 µM | –
0.629 µM | – | – | CCN1C[C@@H]2C[C@@H](NC3CCOCC3OC)C[C@]2(C(=O)N2CCc3ncc(C(F)(F)F)cc3C2)C1 (mixture of isomers) | 42.6 µM | –
0.064 µM | 0.0706 µg/mL | 0.074 µg·h/mL | COC1COCCC1N[C@@H]1C[C@H]2CN(C(N)=O)C[C@@]2(C(=O)N2CCc3ncc(C(F)(F)F)cc3C2)C1 (mixture of isomers) | > 50 µM | –
0.045 µM | – | – | COC1COCCC1N[C@@H]1C[C@H]2CN(C(=O)OCCNC(C)=O)C[C@@]2(C(=O)N2CCc3ncc(C(F)(F)F)cc3C2)C1 (mixture of isomers) | > 50 µM | –
0.395 µM | – | – | COC1COCCC1N[C@@H]1C[C@H]2CN(C(C)=O)C[C@@]2(C(=O)N2CCc3ncc(C(F)(F)F)cc3C2)C1 (mixture of isomers) | > 50 µM | –
0.068 µM | – | – | COC1COCCC1N[C@@H]1C[C@H]2CN(C(=O)/C=C/C(C)(C)C)C[C@@]2(C(=O)N2CCc3ncc(C(F)(F)F)cc3C2)C1 (mixture of isomers) | > 50 µM | –
0.037 µM | – | – | COC1COCCC1N[C@@H]1C[C@H]2CN(/C(N)=N\C#N)C[C@@]2(C(=O)N2CCc3ncc(C(F)(F)F)cc3C2)C1 (mixture of isomers) | > 50 µM | –
0.41 µM | – | – | COC(=O)N1C[C@@H]2C[C@@H](NC3CCOCC3OC)C[C@]2(C(=O)N2CCc3ncc(C(F)(F)F)cc3C2)C1 (mixture of isomers) | > 50 µM | –
0.035 µM | – | – | COC1COCCC1N[C@@H]1C[C@H]2CN(C(=O)OCC(C)C)C[C@@]2(C(=O)N2CCc3ncc(C(F)(F)F)cc3C2)C1 (mixture of isomers) | > 50 µM | –
1.21 µM | – | – | COC1COCCC1N[C@@H]1C[C@H]2CN(C(C)C)C[C@@]2(C(=O)N2CCc3ncc(C(F)(F)F)cc3C2)C1 (mixture of isomers) | > 50 µM | –
0.077 µM | – | – | CNC(=O)N1C[C@@H]2C[C@@H](NC3CCOCC3OC)C[C@]2(C(=O)N2CCc3ncc(C(F)(F)F)cc3C2)C1 (mixture of isomers) | > 50 µM | –
0.087 µM | – | – | COC1COCCC1N[C@@H]1C[C@H]2CN(C(=O)C#CC3CC3)C[C@@]2(C(=O)N2CCc3ncc(C(F)(F)F)cc3C2)C1 (mixture of isomers) | 49.6 µM | –
0.41 µM | – | – | COC1COCCC1N[C@@H]1C[C@H]2CN(C(=O)NC(C)C)C[C@@]2(C(=O)N2CCc3ncc(C(F)(F)F)cc3C2)C1 (mixture of isomers) | > 50 µM | –

Reference: ChEMBL document CHEMBL3112390, “Discovery and SAR of 5-aminooctahydrocyclopentapyrrole-3a-carboxamides as potent CCR2 antagonists” (Bioorg Med Chem Lett, 2014)
